According to ChEMBL document CHEMBL1157524, “Synthesis and SAR of a mGluR5 allosteric partial antagonist lead: unexpected modulation of pharmacology with slight structural modifications to a 5-(phenylethynyl)pyrimidine scaffold” (Bioorg Med Chem Lett, 2008):

Columns and labels:
[1] = molecular target: T1, Metabotropic glutamate receptor 5 (Rattus norvegicus, UniProt P31424); assay: Activity at rat mGluR5 expressed in HEK293A cells; type: cell-based, HEK293-A
[2] = molecular target: Metabotropic glutamate receptor 5 (Rattus norvegicus) (UniProt P31424); assay: (§1) Antagonist activity at rat mGluR5 expressed in HEK293A cells assessed as inhibition of glutamate-induced calcium fluorescence; type: functional, cell-based; parameters: concentration or dose not given beside the values; settings: HEK293-A
[3] = molecular target: T1, Metabotropic glutamate receptor 5; assay: as §1; type: functional, cell-based, HEK293-A
[4] = molecular target: Metabotropic glutamate receptor 5 (Rattus norvegicus) (UniProt P31424); assay: Induction of rat mGluR5 activation expressed in HEK293A cells assessed as maximal response in presence of glutamate; type: cell-based; settings: HEK293-A
Outline: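 Potentiator mode in rat mGluR5 HEK293A cells loaded with Fluo4-AM (4.0 µM, 45 min, 37 °C) in HBSS/20 mM Hepes/2.5 mM probenecid, pH 7.4. Compound added at 19 s, then submaximal glutamate (150–165 nM) at 109 s. Calcium fluorescence read and compared with maximal glutamate response. Vehicle 0.3% DMSO. Triplicate on three days.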

[5] = molecular target: T1, Metabotropic glutamate receptor 5; assay: Displacement of [3H]methoxy-PEPy from rat mGluR5 expressed in HEK293A cells; type: cell-based, HEK293-A
Outline: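 Membranes from HEK293A cells with rat mGluR5 were incubated with 2 nM (final) [³H]methoxy-PEPy in 50 mM Tris, 0.9% NaCl, pH 7.4. Incubation was 60 min at room temperature with shaking. Bound ligand was separated by GF/B filtration with four buffer washes and counted by scintillation. MPEP defined nonspecific binding. Triplicate on three days.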

Metabotropic glutamate receptor 5 (Rattus norvegicus), sequence (P31424 21-1203 limits assumed): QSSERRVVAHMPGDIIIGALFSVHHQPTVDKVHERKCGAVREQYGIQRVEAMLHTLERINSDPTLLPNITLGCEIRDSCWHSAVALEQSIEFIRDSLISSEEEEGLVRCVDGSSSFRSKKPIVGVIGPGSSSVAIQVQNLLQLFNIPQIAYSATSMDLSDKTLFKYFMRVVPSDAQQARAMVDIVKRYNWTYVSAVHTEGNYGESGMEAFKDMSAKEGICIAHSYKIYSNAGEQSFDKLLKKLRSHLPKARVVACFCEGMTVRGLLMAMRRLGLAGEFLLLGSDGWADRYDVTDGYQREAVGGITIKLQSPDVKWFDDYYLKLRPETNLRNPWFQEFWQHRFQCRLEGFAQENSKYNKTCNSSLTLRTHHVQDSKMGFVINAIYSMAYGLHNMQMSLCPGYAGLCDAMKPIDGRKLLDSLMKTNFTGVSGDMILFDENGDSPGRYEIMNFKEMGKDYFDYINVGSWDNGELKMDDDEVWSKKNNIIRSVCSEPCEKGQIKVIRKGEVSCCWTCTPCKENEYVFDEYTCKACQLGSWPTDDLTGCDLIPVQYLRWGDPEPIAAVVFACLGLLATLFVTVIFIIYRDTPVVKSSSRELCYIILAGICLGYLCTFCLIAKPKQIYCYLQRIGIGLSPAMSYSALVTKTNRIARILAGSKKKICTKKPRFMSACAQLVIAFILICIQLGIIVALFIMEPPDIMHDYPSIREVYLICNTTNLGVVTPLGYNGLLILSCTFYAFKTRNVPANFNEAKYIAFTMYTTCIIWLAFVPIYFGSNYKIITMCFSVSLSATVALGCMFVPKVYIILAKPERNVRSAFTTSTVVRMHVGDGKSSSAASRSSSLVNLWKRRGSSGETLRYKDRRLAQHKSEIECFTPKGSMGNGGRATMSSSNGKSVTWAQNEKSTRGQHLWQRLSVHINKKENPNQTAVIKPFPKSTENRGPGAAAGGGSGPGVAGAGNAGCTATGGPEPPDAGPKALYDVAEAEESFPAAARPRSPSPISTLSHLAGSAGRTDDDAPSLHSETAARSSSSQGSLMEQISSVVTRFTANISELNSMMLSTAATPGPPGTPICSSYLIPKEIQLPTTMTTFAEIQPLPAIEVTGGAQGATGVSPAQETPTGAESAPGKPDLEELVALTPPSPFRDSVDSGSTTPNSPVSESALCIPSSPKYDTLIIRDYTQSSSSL
T1 sequence (P31424 whole entry): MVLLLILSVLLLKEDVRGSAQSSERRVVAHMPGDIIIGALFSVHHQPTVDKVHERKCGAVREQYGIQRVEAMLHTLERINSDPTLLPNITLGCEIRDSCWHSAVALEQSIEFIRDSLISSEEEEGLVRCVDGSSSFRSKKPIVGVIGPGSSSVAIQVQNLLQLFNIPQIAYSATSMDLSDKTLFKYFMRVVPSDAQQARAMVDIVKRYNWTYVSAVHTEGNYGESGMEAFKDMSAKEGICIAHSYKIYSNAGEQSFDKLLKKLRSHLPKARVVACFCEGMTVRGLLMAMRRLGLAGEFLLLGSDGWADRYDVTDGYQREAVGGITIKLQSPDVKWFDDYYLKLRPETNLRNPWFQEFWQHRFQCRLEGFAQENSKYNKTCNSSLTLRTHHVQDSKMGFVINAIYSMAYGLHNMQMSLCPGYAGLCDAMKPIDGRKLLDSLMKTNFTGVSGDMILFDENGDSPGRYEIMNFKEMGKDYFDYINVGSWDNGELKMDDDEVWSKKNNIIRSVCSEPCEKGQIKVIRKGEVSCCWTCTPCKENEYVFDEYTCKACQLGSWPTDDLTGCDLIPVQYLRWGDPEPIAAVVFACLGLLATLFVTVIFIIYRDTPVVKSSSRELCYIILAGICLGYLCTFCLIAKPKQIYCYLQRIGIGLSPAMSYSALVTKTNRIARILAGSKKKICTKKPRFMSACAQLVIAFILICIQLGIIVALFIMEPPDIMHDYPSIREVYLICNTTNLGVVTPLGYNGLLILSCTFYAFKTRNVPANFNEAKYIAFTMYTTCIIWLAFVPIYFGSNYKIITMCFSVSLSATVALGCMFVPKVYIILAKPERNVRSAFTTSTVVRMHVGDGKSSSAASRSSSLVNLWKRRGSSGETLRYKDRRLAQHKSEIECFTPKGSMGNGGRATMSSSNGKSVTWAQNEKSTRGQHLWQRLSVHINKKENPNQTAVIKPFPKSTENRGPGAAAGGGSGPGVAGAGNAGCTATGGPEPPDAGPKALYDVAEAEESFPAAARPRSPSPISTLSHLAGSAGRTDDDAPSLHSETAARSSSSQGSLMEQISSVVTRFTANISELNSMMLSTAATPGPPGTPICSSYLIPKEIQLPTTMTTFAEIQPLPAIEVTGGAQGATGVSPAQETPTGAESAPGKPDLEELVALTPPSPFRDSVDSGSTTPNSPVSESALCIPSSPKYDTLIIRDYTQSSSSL

Activity [2]	IC50 [3]	SMILES	other results
		Clc1ccc(C#Cc2cncnc2)cc1	EC50 [1]: 3.9 µM
100%	0.35 µM	Cc1cc(C#Cc2cncnc2)ccc1F	
100%	0.45 µM	FC(F)(F)c1cccc(C#Cc2cncnc2)c1	
		Fc1cccc(/C=N/N=C/c2cccc(F)c2)c1	Activity [4]: < 70%
100%	7.8 µM	C(#Cc1cncnc1)c1ccc(-c2ccccc2)cc1	
100%	0.034 µM	Clc1cccc(C#Cc2cncnc2)c1	
50%		Cc1ccc(C#Cc2cncc(Br)c2)nc1	
100%	0.007 µM	Cc1cccc(C#Cc2cncnc2)c1	
		N#Cc1cccc(C(=O)Nc2cc(-c3ccccc3)nn2-c2ccccc2)c1	Activity [4]: < 70%
		O=Cc1ccc(C#Cc2cncnc2)cc1	EC50 [1]: 7.9 µM
		Cc1ccc(C#Cc2cncnc2)cc1	Activity [4]: 99%; EC50 [1]: 3.3 µM
50%		COc1cccc(C#Cc2ccc(C)cn2)c1	
100%	6.4 µM	Fc1cc(F)cc(C#Cc2cncnc2)c1	
58%		O=C(Nc1cccc(F)c1)c1cccc(Cl)c1	EC50 [3]: 0.297 µM
		CCc1ccc(C#Cc2cncnc2)cc1	EC50 [1]: 18.8 µM
58%	11.2 µM	Cc1ccc(C)c(C#Cc2cncnc2)c1	
		O=C(Nc1ccc(Cl)cc1CN1C(=O)c2ccccc2C1=O)c1ccccc1O	Activity [4]: < 70%
71%	0.48 µM	C(#Cc1cncnc1)c1ccccc1	Ki [5]: 0.126 µM
